Laboratory results: ChEMBL document CHEMBL4513216, “Probing the Open Global Health Chemical Diversity Library for Multistage-Active Starting Points for Next-Generation Antimalarials” (ACS Infect Dis, 2020)

Assay: Toxicity liver stage against HepG2, at 10uM
Format: cell-based
Design: test concentration 10 uM, cell line HepG2-A16-CD81EGFP
Details: human, HepG2-A16-CD81EGFP cells; read-out: INHIBITION
Summary of the method: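 Uninfected HepG2-A16-CD81EGFP cells, 3 × 10^3 per well, 1536-well, plated on prespotted compound at 10 μM final, parasite-free screening media added to match infected plates; puromycin 10 μM positive, DMSO 0.5% negative; run in parallel with 48 h PbLuc assay at 37 °C, 5% CO2; viability by CellTiter-Glo luminescence, normalized to controls.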

| SMILES | cytotoxicity at 10 µM [%] |
| --- | --- |
| CCn1ccnc1CN(C)Cc1nc(CCC(C)C)no1 | 2.89 |
| CCc1nc(-c2ccc(NC(=O)N3CCC4(CC3)OCCO4)cc2)no1 | 7.27 |
| COc1cnc(CSc2nnc(C)s2)cc1OCC(=O)NC(C)(C)C | 9.82 |
| CO[C@H]1CN(C)S(=O)(=O)[C@@]12CCN(Cc1ccccc1)C2 | 1.79 |
| CC(=O)c1cc2c(=O)[nH]c(=O)n(C)c2nc1C | -2.89 |
| COCCNc1nc(N2CCOCC2)nc2nccnc12 | 4.09 |
| CC(C)C[C@H](NC(=O)Cn1ccc2c(Cl)cccc21)C(=O)O | 5.19 |
| Cc1cc(-c2nn3c(C(C)C)nnc3s2)on1 | 0.9 |
| CC1CCN(C(=O)c2cn(-c3cc(N4CCSCC4)ncn3)cn2)CC1 | -3.75 |
| O=S(=O)(NCCC(O)c1cccs1)c1ccccc1 (configuration not stated) | -3.82 |
| Cn1ncc2c1NC(=O)CC2c1ccccc1Br (configuration not stated) | 49 |
| CC1=Nc2c(c(O)nn2C(C)C)C(c2cccnc2)S1 (configuration not stated) | 2.93 |
| CCn1nc(C)c2nc(C(C)C)nc(NCC(C)O)c21 (configuration not stated) | 8.02 |
| Oc1ccccc1-c1n[nH]c(C2CCCO2)n1 (configuration not stated) | -5.22 |
| CCC(=O)Nc1nnc(CCOc2cccc(OC)c2)s1 | 5.73 |
| O=C(N[C@@H]1CN(Cc2c[nH]nc2-c2ccccc2)C[C@H]1O)c1cc[nH]n1 | 2.8 |
| Cc1cnc(CCNC(=O)C2CN(C(=O)Cc3ccc(F)cc3)C2)s1 | 0.82 |
| CN1C(=O)CO[C@H]2CN(C(=O)c3ccc4c(c3)CCCC4)C[C@@H]21 | 5.45 |
| O=C(O)c1cncc(Cc2ccc(F)cc2)c1 | 2.39 |
| Cc1cc(F)ccc1S(=O)(=O)NCc1[nH]ncc1Br | 15.1 |
| CC(C)(C)n1cc(CNC2CCN(C(=O)c3ccncc3)CC2)cn1 | -6.72 |

| SMILES | cytotoxicity at 10 µM [%] |
| --- | --- |
| CN(CCc1ccncc1)C(=O)c1sccc1OC(F)F | -9.32 |
| CCC(=O)NCC(=O)NC(C)c1sc(-c2ccccc2F)nc1C (configuration not stated) | 9.65 |
| O=C(NCc1cccc(N2CC=CC2)c1)NCC(F)(F)F | 8.89 |
| CCc1ccc(C2COCCN2C(=O)Nc2cccc(C(C)=O)c2)o1 (configuration not stated) | -7.13 |
| CS(=O)(=O)NCC1CCCN(c2ccc(C#N)cn2)C1 (configuration not stated) | -11.1 |
| CN1CCN(C(=O)C2CCCc3[nH]ncc32)CC1 (configuration not stated) | 0.247 |
| Cc1ccc(NC(=O)CNc2cccc(C(N)=O)c2C)c(C)c1 | 17.6 |
| Cn1ccnc1CN(Cc1cccnc1)CC1CCCO1 (configuration not stated) | 15.2 |
| N#Cc1cccc(S(=O)(=O)CCN2CCOC2=O)c1 | -2.32 |
| O=C1CC(CNc2cncc(Br)c2)c2ccccc2N1 (configuration not stated) | -5.19 |
| N#Cc1cccnc1NCCC1CCN(CC(F)(F)F)CC1 | 11 |
| Cn1cnn(CC(=O)NCc2ccccc2F)c1=O | 2.4 |
| O=C(Cc1ccc(-n2cnnn2)cc1)Nc1nncs1 | 5.47 |
| CCN(Cc1ccoc1)C(=O)c1ccc(C)c(S(N)(=O)=O)c1 | -4.63 |
| Cc1cnn(CC2CCCN2c2ncnc3c2CCC3)c1 (configuration not stated) | 7.84 |
| CCOc1ccc(CN(C)C(C)C(=O)Nc2cc(C)no2)cc1 (configuration not stated) | 10.6 |
| COc1cccc(-c2n[nH]cc2CNCC2CCS(=O)(=O)C2)c1 (configuration not stated) | -3.54 |
| Cc1cc(CN2CCCC(NS(C)(=O)=O)C2)ccc1-n1cncn1 (configuration not stated) | 3.78 |
| O=C(NCc1ccnc(O)c1)NCC1CCCC1 | 3.57 |
| CCN(Cc1ccc(Cl)s1)S(=O)(=O)CCOC | 12.1 |
| CSCCCNC(=O)Nc1cccc(-c2nccn2C)c1 | -6.25 |

| SMILES | cytotoxicity at 10 µM [%] |
| --- | --- |
| Cc1ccc(S(=O)(=O)Nc2ccc(-n3cccc3C(=O)O)c(C)c2)s1 | 6.15 |
| N#Cc1ncn(CCC(=O)Nc2c(Cl)cccc2Cl)n1 | -11.4 |
| CCNC(=O)c1ccoc1CN1c2ccccc2CC1C (configuration not stated) | -10.2 |
| COc1cccc2c1OCC(NC(=O)NC1CCN(C3CC3)CC1)C2 (configuration not stated) | -10.7 |
| Cc1nc2c(c(N3CC=CC3)n1)CCN(c1ncccc1C(N)=O)CC2 | -10.2 |
| CCCc1nnc(C(=O)N(C)Cc2ccc(OC)cc2)o1 | 2.64 |
| CCC(CO)N(Cc1ccco1)C(=O)c1ccc(F)cc1Cl (configuration not stated) | -0.247 |
| CCN1CC(C(=O)NCCc2csc(-c3ccncc3)n2)CC1=O (configuration not stated) | -5.64 |
| Cc1n[nH]c(CN2CCN(C(=O)C3CCC3)[C@@H]3CS(=O)(=O)C[C@@H]32)n1 | -10.8 |
| CC(C)(C)C1CCC(NCCN2CCOCC2)CC1 (configuration not stated) | 0.741 |
| c1ccc(-c2nc3c(c(NCCn4ccnn4)n2)CCNCC3)nc1 | -51.1 |
| Cc1ncsc1CCN(C)C(=O)CN1CC2(CCCC2)CC1=O | 2.19 |
| C[C@@H]1CN(c2nc3c(cc2C(N)=O)CCC3)CC[C@@]1(O)C1CCC1 | 0.186 |
| Cc1cc(C(=O)N2CCCC(c3nccn3C)C2)cc(S(N)(=O)=O)c1C (configuration not stated) | 5.5 |
| Cc1cnccc1-n1nc(C(C)C)nc1CCc1cnccn1 | 1.92 |
| Cc1nc(N2C[C@H]3CC[C@@H](C2)N3)nc2cc(S(C)(=O)=O)ccc12 | -7.71 |
| COCCNc1nc2c(c(NCc3ccncc3)n1)CCNCC2 | -2.18 |
| CCn1c(CN(C)C)nnc1C1CCN(Cc2cccc(OC)c2)CC1 | -13.6 |
| COC(=O)C1CCN(C(=O)c2ccc(N(C)S(C)(=O)=O)c(C)c2)CC1 | -1.18 |
| CN(Cc1cnn(C)c1)C(=O)NCCc1ccc2c(c1)OCCO2 | -15.4 |
| O=C(c1ccc(Cn2ccccc2=O)o1)N1CCC2(CC1)OCCO2 | -12.8 |

| SMILES | cytotoxicity at 10 µM [%] |
| --- | --- |
| CCc1nc(C2CCCN2CC(=O)NCCOc2ccccc2)no1 (configuration not stated) | -16.4 |
| Cn1cc(C(=O)N2CCN(Cc3ccsc3)CC2)cn1 | -10 |
| c1ncn(CC2CN(Cc3nc(-c4ccsc4)no3)CCO2)n1 (configuration not stated) | -4.72 |
| Cc1cc(C)cc(OCCC(=O)N2CCCC(n3cncn3)C2)c1 (configuration not stated) | -3.76 |
| Cc1n[nH]c(C)c1C1COCCN1C(=O)c1cc(Cl)c[nH]1 (configuration not stated) | -4.12 |
| O=C1C(NCc2nnc3n2CCCC3)CCCN1c1cccc(F)c1 (configuration not stated) | -9.68 |
| COc1cc(C)nc(N2CCN(C(=O)CN(C)C3CC3)CC2)n1 | -4.43 |
| CCc1nc(C2CCCN2C(=O)c2nccnc2N)no1 (configuration not stated) | -18.7 |
| CCN1CCN(C(=O)c2cc(C(=O)OC)nn2-c2ccccc2)CC1 | -13.4 |
| CCc1nc(CN(C(C)=O)C2CCN(CCc3cnn(C)c3)C2)no1 (configuration not stated) | -6.38 |
| O=C(N[C@H]1CN[C@H]2CCCO[C@H]21)c1cccnc1 | -9.99 |
| Cc1cc(O)nc(C2CCCNC2)n1 (configuration not stated) | -9.14 |
| CN1CCN(C(=O)Cc2cccc(F)c2)Cc2cccnc21 | -6.17 |
| O=C([C@@H]1COC[C@H]2CN(C3CCOCC3)C[C@H]21)N1CCCCO1 | -6.28 |
| CCOCC1CN(Cc2cccs2)Cc2nn(C)cc21 (configuration not stated) | -75.2 |
| CC(C)N1CCO[C@H]2CN(C(=O)c3ccccn3)C[C@H]21 | -67.6 |
| CC(C)(C)c1ccc(CN2C[C@H]3CC(O)C[C@H]3C2)c(OCC(N)=O)c1 (some centres not stated) | 2.71 |
| COc1ccc(-n2cc3[nH][nH]c(=O)n3c2=O)cc1 | 10.3 |
| CC(C)(C)c1cc(CN2C[C@@H]3CC[C@H]2CN(Cc2ccccn2)C3)n[nH]1 | -0.123 |
